# According to publication PMC7350150 (Neoplasia (New York, N.Y.), 2020):
# “Also recorded” adds a separate entry of the source.
# What was measured:
# NCI-H1048 = assay: Pamiparib and TMZ combination, anti-proliferation; type: cell-based; conditions: Homo sapiens, NCI-H1048, read-out: EC50 of TMZ single agent
# DMS153 = assay: Pamiparib and TMZ combination, anti-proliferation; type: cell-based; conditions: Homo sapiens, DMS-153, read-out: EC50 of TMZ single agent
# U87-MG = assay: Pamiparib and TMZ combination, anti-proliferation; type: cell-based; conditions: Homo sapiens, U-87 MG, read-out: EC50 of TMZ single agent
# U251 = assay: Pamiparib and TMZ combination, anti-proliferation; type: cell-based; conditions: Homo sapiens, U-251, read-out: EC50 of TMZ single agent
# NCI-H69 = assay: Pamiparib and TMZ combination, anti-proliferation; type: cell-based; conditions: Homo sapiens, NCI-H69, read-out: EC50 of TMZ single agent
# [1] = tested on: intracranial H209 xenograft; assay: Intracranial H209 xenograft survival; type: in vivo, BALB/c nude mice; conditions: pamiparib 3 mg/kg BID day 1–21, 29–49; TMZ 50 mg/kg; combination TMZ 50 mg/kg plus pamiparib 0.75 mg/kg BID
# U-118MG = assay: Pamiparib and TMZ combination, anti-proliferation; type: cell-based; conditions: Homo sapiens, read-out: EC50 of TMZ single agent
# NCI-H2227 = assay: Pamiparib and TMZ combination, anti-proliferation; type: cell-based; conditions: read-out: EC50 of TMZ single agent
# T98G = assay: Pamiparib and TMZ combination, anti-proliferation; type: cell-based; conditions: Homo sapiens, read-out: EC50 of TMZ single agent
# NCI-H2286 = assay: Pamiparib and TMZ combination, anti-proliferation; type: cell-based; conditions: Homo sapiens, NCI-H2286, read-out: EC50 of TMZ single agent
# SNB-19 = assay: Pamiparib and TMZ combination, anti-proliferation; type: cell-based; conditions: Homo sapiens, SNB-19, read-out: EC50 of TMZ single agent
# SF-539 = assay: Pamiparib and TMZ combination, anti-proliferation; type: cell-based; conditions: Homo sapiens, SF-539, read-out: EC50 of TMZ single agent
# [2] = tested on: intracranial H209-TR xenografts; assay: Intracranial H209-TR xenograft survival; type: in vivo, BALB/c nude mice; conditions: same treatment schedule as intracranial H209
# SF-295 = assay: Pamiparib and TMZ combination, anti-proliferation; type: cell-based; conditions: Homo sapiens, SF-295, read-out: EC50 of TMZ single agent
# NCI-H209 = assay: Pamiparib and TMZ combination, anti-proliferation; type: cell-based; conditions: Homo sapiens, NCI-H209, read-out: EC50 of TMZ single agent
# NCI-H1436 = assay: Pamiparib and TMZ combination, anti-proliferation; type: cell-based; conditions: Homo sapiens, NCI-H1436, read-out: EC50 of TMZ single agent
# LN-229 = assay: Pamiparib and TMZ combination, anti-proliferation; type: cell-based; conditions: Homo sapiens, LN-229, read-out: EC50 of TMZ single agent
# [3] = Brain penetration of PARP inhibitors in mice; type: in vivo, male C57 mice; conditions: for Kp: po, AUC1-4h
# [4] = tested on: MDA-MB-436 breast cancer xenograft; assay: MDA-MB-436 breast cancer xenograft efficacy; type: in vivo, BALB/c nude mice; conditions: for tumor relapse at day 89: two months after treatment terminated
# Summary of the method: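 MDA-MB-436 cells at 2.5 × 10⁷ cells/mL in 1:1 PBS/Matrigel, implanted subcutaneously in the right front flank of 6–8-week female BALB/c nude mice. At ~130 mm³, mice stratified into six groups of nine. Oral BID dosing for 28 days: vehicle (0.5% methylcellulose), test compound from 1.6 mg/kg, or a comparator PARP inhibitor at 25 or 50 mg/kg. Tumours followed to day 89.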
# [5] = Brain penetration after intravenous administration, Kpuu; type: in vivo, SD rats; conditions: male, Sprague-Dawley, rat, brain and plasma (unbound), 1 mg/kg
# Human BCRP = Human BCRP (Homo sapiens, UniProt Q9UNQ0); assay: ATP-dependent uptake activity, BCRP substrate test; type: in vitro ADME; conditions: 0.5 μM to 30 μM; uptake ratio ≥ 2-fold is positive
# [6] = tested on: intracellular PARP activity in H2O2-treated GL261 cells; assay: Inhibition of H2O2-induced PAR synthesis; type: cell-based, murine; conditions: Mus musculus, GL261, read-out: IC50 of intracellular PARP activity
# Summary of the method: (§1)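 Cells seeded at 5000/well in DMEM with 10% FBS. After 4 h, test compound added as eight serial dilutions (0.02–200 nM final) in 0.1% DMSO for 18 h. DNA damage induced with 200 μM H₂O₂ at 37 °C for 5 min. Cells fixed in ice-cold methanol at −20 °C and stained overnight at 4 °C with anti-PAR mAb, Alexa 488 secondary and DAPI. Nuclear PAR intensity imaged; IC50 taken from residual activity.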
# PK study in healthy mice = type: in vivo, Mouse
# Summary of the method: (§2)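 Healthy animals given a single dose. Mouse: 10 mg/kg p.o. or 1 mg/kg i.v. Rat: 5 mg/kg p.o. or 2 mg/kg i.v. Dog: 2 mg/kg p.o. or 1 mg/kg i.v. Plasma deproteinised with acetonitrile containing internal standard and centrifuged at 14,000 rpm for 8 min. Drug measured by LC–MS/MS. Dosing solutions analysed to confirm the actual dose given.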
# PK study in dog = type: in vivo
# Summary of the method: as §2
# PK study in rat = type: in vivo
# Summary of the method: as §2
# [7] = tested on: PARylation in brain tumors, intracranial H209 xenograft; assay: Brain penetration and PD in intracranial H209 xenograft; type: in vivo, mice; conditions: single dose 3 mg/kg p.o., 4 h after treatment
# [8] = tested on: intracellular PARP activity in H2O2-treated SF-295 cells; assay: Inhibition of H2O2-induced PAR synthesis; type: cell-based; conditions: Homo sapiens, SF-295, read-out: IC50 of intracellular PARP activity
# Summary of the method: as §1
# P-gp = P-gp (Homo sapiens, UniProt P08183); assay: P-gp efflux activity in MDCKII-MDR1 cell monolayer; type: in vitro ADME; conditions: 1 µM and 10 µM; ER > 2 and decrease to < 50% with inhibitor suggests substrate
# [9] = PK/PD in MDA-MB-436 xenograft; type: in vivo, mice; conditions: BALB/c nude, mouse, tumor, oral, 5.45 mg/kg
# [10] = tested on: PARylation in MDA-MB-436 xenograft tumors; assay: PK/PD in MDA-MB-436 xenograft; type: in vivo, mice; conditions: single dose 5.45, first 12 h
# [11] = tested on: intracellular PAR levels in HeLa cells; assay: Inhibition of H2O2-induced PAR synthesis; type: cell-based; conditions: Homo sapiens, 18 h, read-out: IC50 of intracellular PARP activity
# [12] = tested on: GL261 syngeneic intracranial glioma; assay: GL261 syngeneic intracranial glioma model survival; type: in vivo, Mice; conditions: single agent 9 mpk
# [13] = QWBA tissue distribution of [14C] pamiparib; type: in vivo, Long-Evans rats; conditions: rats, single oral 5 mg/kg, 24 h post treatment
# [14] = single p.o. dose: Pamiparib 10, Talazoparib 3, Olaparib 50, Niraparib 50 mg/kg
# [15] = male, C57, mouse, brain and plasma, Brain/Plasma, single p.o. dose: Pamiparib 10, Talazoparib 3, Olaparib 50, Niraparib 50 mg/kg
# [16] = mouse, plasma, intravenous, 1 mg/kg
# [17] = Rat, 5 mg/kg p.o. or 2 mg/kg i.v.
# Chain of P-gp (P08183 whole entry): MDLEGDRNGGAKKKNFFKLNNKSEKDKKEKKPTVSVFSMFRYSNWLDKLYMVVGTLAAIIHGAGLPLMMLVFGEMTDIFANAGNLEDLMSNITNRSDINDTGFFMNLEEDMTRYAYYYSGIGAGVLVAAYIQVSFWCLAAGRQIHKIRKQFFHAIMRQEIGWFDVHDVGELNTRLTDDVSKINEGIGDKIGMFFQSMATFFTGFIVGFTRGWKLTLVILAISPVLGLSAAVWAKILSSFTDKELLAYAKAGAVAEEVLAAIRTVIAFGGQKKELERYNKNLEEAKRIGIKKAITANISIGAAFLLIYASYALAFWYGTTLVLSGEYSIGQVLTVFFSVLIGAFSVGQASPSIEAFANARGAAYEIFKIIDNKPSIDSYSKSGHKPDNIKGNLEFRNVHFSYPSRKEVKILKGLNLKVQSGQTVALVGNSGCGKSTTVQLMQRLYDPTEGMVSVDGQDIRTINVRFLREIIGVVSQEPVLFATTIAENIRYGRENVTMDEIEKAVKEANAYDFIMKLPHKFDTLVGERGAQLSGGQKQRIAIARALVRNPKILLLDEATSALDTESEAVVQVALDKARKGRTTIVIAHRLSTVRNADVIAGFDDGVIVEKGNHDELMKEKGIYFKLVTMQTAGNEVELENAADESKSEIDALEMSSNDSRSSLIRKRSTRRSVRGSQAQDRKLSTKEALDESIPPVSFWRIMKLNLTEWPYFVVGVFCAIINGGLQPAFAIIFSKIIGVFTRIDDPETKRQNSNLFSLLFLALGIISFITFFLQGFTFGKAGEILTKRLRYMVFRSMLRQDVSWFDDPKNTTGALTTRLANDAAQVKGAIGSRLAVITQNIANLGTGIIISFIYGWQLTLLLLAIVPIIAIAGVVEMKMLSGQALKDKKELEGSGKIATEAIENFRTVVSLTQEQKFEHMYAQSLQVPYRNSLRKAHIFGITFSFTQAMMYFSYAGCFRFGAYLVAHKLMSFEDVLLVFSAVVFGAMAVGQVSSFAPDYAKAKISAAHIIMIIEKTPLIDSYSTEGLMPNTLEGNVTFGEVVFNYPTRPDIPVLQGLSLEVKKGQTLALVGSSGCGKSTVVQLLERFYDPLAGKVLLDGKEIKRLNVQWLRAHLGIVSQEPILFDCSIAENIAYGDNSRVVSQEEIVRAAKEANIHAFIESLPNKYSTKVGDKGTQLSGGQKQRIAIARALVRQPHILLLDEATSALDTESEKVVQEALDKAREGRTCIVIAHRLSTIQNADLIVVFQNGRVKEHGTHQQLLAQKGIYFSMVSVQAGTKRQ
# Chain of Human BCRP (Q9UNQ0 whole entry): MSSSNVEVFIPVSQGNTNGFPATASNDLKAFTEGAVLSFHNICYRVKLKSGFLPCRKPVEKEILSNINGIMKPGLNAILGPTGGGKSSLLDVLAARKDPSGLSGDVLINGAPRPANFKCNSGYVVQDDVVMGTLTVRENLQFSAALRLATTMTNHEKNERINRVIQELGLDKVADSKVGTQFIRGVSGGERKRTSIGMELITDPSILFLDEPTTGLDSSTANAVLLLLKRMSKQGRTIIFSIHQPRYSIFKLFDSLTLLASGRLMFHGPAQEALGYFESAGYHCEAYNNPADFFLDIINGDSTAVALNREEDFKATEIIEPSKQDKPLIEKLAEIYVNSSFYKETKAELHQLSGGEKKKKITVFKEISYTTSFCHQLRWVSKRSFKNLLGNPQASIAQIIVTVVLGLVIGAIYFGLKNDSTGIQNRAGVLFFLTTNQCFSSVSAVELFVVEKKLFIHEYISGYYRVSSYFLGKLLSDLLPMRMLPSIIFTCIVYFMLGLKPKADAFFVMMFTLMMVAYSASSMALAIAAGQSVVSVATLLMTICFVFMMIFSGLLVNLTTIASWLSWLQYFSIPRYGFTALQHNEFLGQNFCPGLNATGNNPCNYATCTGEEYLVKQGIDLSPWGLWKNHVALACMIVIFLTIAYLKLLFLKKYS
structure (smiles),measurement,setting,value
"Cn1nnc2c(C(N)=O)ncn2c1=O [TMZ, Temozolomide]",EC50,NCI-H1048,153 µM
same,EC50,DMS153,60 µM
same,EC50,U87-MG,> 300 µM
same,EC50,U251,32 µM
same,EC50,NCI-H69,15 µM
same,median survival,[1],75 days
same,EC50,U-118MG,> 300 µM
same,EC50,NCI-H2227,576 µM
same,EC50,T98G,> 300 µM
same,EC50,NCI-H2286,182 µM
same,EC50,SNB-19,> 300 µM
same,EC50,SF-539,80 µM
same,median survival,[2],24 days
same,EC50,SF-295,> 300 µM
same,EC50,NCI-H209,63 µM
same,EC50,NCI-H1436,> 300 µM
same,EC50,LN-229,> 300 µM
"O=C(c1cc(Cc2n[nH]c(=O)c3ccccc23)ccc1F)N1CCN(C(=O)C2CC2)CC1 [Olaparib, olaparib, reference compound]","AUC1-4h, Brain",[3]; [14],56 ng·h/g
same,objective responses,"[4]; olaparib high-dose group (50 mg/kg, BID)",100%
same,tumor relapse at day 89,[4]; olaparib 25 mg/kg BID,tumor relapse was observed
"NC(=O)c1cccc2cn(-c3ccc([C@@H]4CCCNC4)cc3)nc12 [Niraparib, niraparib]",Kp at 1 h,"[3]; male, C57, mouse, brain and plasma, oral, Brain/Plasma, concentration, 1 h, single p.o. dose: Pamiparib 10, Talazoparib 3, Olaparib 50, Niraparib 50 mg/kg",0.06
same,Kp at 2 h,"[3]; male, C57, mouse, brain and plasma, oral, Brain/Plasma, concentration, 2 h, single p.o. dose: Pamiparib 10, Talazoparib 3, Olaparib 50, Niraparib 50 mg/kg",0.08
same,Kp at 4 h,"[3]; male, C57, mouse, brain and plasma, oral, Brain/Plasma, concentration, 4 h, single p.o. dose: Pamiparib 10, Talazoparib 3, Olaparib 50, Niraparib 50 mg/kg",0.14
same,Kp,[3]; [15],0.09
same,"AUC1-4h, Brain",[3]; [14],1849 ng·h/g
C[C@]12CCCN1CC1=NNC(=O)c3cc(F)cc4[nH]c2c1c34 [Pamiparib],Kp,[5],0.158
same,BCRP substrate assessment,Human BCRP,not a substrate of P-gp or BCRP
same,IC50,[6],0.00025 µM
same,drug concentration in brain,[3]; maintained for 4 h post treatment,> 100 ng/g
same,Kp,[3]; [15],0.18
same,"AUC1-4h, Brain",[3]; [14],820 ng·h/g
same,AUC 0-inf/Dose,"PK study in healthy mice; Mouse, 10 mg/kg p.o. or 1 mg/kg i.v.",552 ± 194 ng.h/mL per mg/kg
same,half-life,"PK study in healthy mice; mouse, plasma",3.2 ± 0.5 h
same,Vd,PK study in healthy mice; [16],5.7 ± 0.5 L/kg
same,clearance,PK study in healthy mice; [16],1.79 ± 0.144 L/h/kg
same,bioavailability,"PK study in healthy mice; mouse, plasma, oral",99 ± 35%
same,median survival,[1],26.5 days
same,AUC 0-inf/Dose,"PK study in dog; Dog, 2 mg/kg p.o. or 1 mg/kg i.v.",800 ± 95 ng.h/mL per mg/kg
same,half-life,"PK study in dog; dog, plasma",3.6 ± 1.9 h
same,Vd,"PK study in dog; dog, plasma, intravenous, 1 mg/kg",2.1 ± 0.2 L/kg
same,bioavailability,"PK study in dog; dog, plasma, oral",73 ± 4%
same,AUC 0-inf/Dose,PK study in rat; [17],694 ± 124 ng.h/mL per mg/kg
same,clearance,PK study in rat; [17],1.36 ± 0.168 L/h/kg
same,half-life,"PK study in rat; rat, plasma",5.5 ± 0.8 h
same,Vd,"PK study in rat; rat, plasma, intravenous, 2 mg/kg",6.9 ± 0.7 L/kg
same,bioavailability,"PK study in rat; rat, plasma, oral",94 ± 17%
same,inhibition of PARylation in brain tumors,[7],complete inhibition of PARylation; also recorded: completely inhibited
same,IC50,[8],0.00017 µM
same,P-gp substrate assessment,P-gp,not a substrate of P-gp or BCRP
same,concentration at 4 h,[9],~0.8 µM
same,intra-tumor concentration,[10],> 0.5 µmol/kg
same,IC50,[11],0.00024 µM
same,median survival,[12],21 days
same,drug concentration in the brain as share of the detected plasma level,[13],approximately 20%
same,objective responses,"[4]; day 29, lowest dose 1.6 mg/kg BID",100%
same,objective responses (PR plus CR),"[4]; day 29, pamiparib oral, BID for 28 days, doses from 1.6 mg/kg",100%
same,tumor relapse at day 89,[4]; pamiparib lowest dose 1.6 mg/kg,tumor relapse was observed
"Cn1ncnc1[C@H]1c2n[nH]c(=O)c3cc(F)cc(c23)N[C@@H]1c1ccc(F)cc1 [Talazoparib, talazoparib]","AUC1-4h, Brain",[3]; [14],85 ng·h/g
